Measurements as given in ChEMBL document CHEMBL1121400, “Quantitative structure--activity correlations of rifamycins as inhibitors of viral RNA-directed DNA polymerase and mammalian alpha and beta DNA polymerases” (J Med Chem, 1980).

Assays:
[1] = Partition coefficient (logP); details: octanol/water
[2] = Ability to inhibit mouse alpha DNA polymerase
Procedure, shortened: (§1)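 Enzyme in 50% glycerol, 1 mM dithiothreitol, 0.5 M KCl and 50 mM Tris-HCl pH 7.5 was premixed with inhibitor in 100% Me2SO and held on ice 10 min. Cocktail (MnCl2, KCl, NaF, BSA, [3H]dGTP, poly(2'-O-methylcytidylic acid)·d(pG)12-18) was then added. Incubation was 45 min at 37 °C.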

[3] = The logarithm of the reciprocal of the concentration which produces 50% inhibition of mammalian alpha DNA polymerase.
Procedure, shortened: (§2)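 Mammalian α or β DNA polymerase in 100 µL reaction: enzyme in 50% glycerol, 1 mM DTT, 0.5 M KCl, Tris-HCl pH 7.5; Me2SO compound; cocktail with MnCl2, NaF, [3H]dGTP, poly(2'-O-methylC)·d(pG)12-18 template. Compound added first, then enzyme, then cocktail; 45 min at 37 °C. Product radioactivity, background-corrected against Me2SO controls; 50% concentration from triplicate five-dose curves, 10^-3–10^-7 M, expressed as log(1/C).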

[4] = target: DNA polymerase beta (Mus musculus, UniProt Q8K409); assay: Ability to inhibit mouse beta DNA polymerase; procedure, shortened: as §1
[5] = target: Gag-Pol polyprotein (Woolly monkey sarcoma virus, UniProt P03359); assay: Ability to inhibit simian sarcoma virus reverse transcriptase
Procedure, shortened: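 Purified SSV-1 RNA-dependent DNA polymerase from 71 AP1 culture fluids, in 20% glycerol, 1 mM dithiothreitol, 1 mg/mL BSA and 50 mM Tris-HCl pH 7.5, was held 10 min on ice with inhibitor in Me2SO. Mn2+/[3H]dGTP cocktail with poly(2'-O-methylcytidylic acid)·d(pG)12-18 template was added, then 45 min at 37 °C. Background-corrected triplicate dose series; the 50% inhibition concentration was extrapolated.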

[6] = target: Gag-Pol polyprotein (Woolly monkey sarcoma virus) (UniProt P03359); assay: Inhibition of simian sarcoma virus reverse transcriptase
Procedure, shortened: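 SSV-1 RNA-dependent DNA polymerase purified from tissue culture fluid of 71 AP1 cells. 50 µL reaction containing 20% glycerol, 1 mM DTT, BSA, Tris-HCl pH 7.5, MnCl2, KCl, NaF, [3H]dGTP and poly(2'-O-methylC)·d(pG)12-18. Compound in Me2SO is mixed with enzyme on ice for 10 min before the cocktail is added, then incubated 45 min at 37 °C. Radioactivity in product; 50% inhibitory concentration from triplicate dose–response curves spanning 10^-3 to 10^-7 M.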

[7] = target: DNA polymerase beta (Mus musculus) (UniProt Q8K409); assay: The logarithm of the reciprocal of the concentration which produces 50% inhibition of mammalian beta DNA polymerase.; procedure, shortened: as §2

Sequence of Gag-Pol polyprotein (Woolly monkey sarcoma virus) (P03359 whole entry): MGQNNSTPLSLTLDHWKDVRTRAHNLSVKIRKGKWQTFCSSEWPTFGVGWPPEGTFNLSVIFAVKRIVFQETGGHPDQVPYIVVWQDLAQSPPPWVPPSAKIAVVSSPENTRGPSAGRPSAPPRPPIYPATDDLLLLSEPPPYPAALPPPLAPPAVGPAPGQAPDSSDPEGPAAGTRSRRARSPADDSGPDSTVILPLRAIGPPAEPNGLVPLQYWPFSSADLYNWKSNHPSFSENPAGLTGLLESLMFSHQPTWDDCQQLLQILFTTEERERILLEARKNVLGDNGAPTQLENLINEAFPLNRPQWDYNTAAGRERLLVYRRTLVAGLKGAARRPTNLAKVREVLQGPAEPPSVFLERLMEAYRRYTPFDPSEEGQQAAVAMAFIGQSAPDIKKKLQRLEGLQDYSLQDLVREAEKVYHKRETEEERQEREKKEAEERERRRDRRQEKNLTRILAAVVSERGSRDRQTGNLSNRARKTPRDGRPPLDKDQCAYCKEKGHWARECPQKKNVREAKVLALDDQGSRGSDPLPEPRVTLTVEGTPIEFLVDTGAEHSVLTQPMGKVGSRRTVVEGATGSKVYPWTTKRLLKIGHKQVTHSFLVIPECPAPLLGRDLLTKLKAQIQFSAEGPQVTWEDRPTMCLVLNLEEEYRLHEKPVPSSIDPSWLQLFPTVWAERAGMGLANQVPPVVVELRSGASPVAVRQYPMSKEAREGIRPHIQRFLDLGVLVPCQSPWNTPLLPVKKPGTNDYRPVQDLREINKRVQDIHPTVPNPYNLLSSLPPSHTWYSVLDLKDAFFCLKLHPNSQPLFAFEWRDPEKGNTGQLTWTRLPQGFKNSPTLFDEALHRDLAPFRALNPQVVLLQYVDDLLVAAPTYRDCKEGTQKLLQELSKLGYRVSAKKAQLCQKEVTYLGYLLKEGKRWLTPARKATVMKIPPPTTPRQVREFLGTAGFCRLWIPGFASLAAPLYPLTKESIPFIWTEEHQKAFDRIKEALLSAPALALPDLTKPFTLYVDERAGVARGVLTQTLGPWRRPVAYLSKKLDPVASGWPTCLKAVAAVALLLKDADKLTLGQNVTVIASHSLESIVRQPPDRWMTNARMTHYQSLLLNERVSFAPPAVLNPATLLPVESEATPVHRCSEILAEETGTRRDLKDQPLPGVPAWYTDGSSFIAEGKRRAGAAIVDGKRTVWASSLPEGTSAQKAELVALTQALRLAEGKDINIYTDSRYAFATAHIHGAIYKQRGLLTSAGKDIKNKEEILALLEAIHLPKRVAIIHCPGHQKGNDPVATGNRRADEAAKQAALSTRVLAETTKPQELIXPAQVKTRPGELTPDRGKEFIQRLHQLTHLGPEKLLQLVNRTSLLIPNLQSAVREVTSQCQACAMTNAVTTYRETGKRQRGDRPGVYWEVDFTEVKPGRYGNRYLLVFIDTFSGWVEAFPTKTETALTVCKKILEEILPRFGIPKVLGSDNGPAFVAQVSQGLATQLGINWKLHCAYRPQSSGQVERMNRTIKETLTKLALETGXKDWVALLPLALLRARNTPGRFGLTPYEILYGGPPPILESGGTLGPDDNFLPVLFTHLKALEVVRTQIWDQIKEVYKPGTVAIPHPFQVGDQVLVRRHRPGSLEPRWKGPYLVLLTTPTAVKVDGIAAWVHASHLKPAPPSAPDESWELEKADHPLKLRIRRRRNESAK
Sequence of Gag-Pol polyprotein (P03359 642-1310 limits assumed): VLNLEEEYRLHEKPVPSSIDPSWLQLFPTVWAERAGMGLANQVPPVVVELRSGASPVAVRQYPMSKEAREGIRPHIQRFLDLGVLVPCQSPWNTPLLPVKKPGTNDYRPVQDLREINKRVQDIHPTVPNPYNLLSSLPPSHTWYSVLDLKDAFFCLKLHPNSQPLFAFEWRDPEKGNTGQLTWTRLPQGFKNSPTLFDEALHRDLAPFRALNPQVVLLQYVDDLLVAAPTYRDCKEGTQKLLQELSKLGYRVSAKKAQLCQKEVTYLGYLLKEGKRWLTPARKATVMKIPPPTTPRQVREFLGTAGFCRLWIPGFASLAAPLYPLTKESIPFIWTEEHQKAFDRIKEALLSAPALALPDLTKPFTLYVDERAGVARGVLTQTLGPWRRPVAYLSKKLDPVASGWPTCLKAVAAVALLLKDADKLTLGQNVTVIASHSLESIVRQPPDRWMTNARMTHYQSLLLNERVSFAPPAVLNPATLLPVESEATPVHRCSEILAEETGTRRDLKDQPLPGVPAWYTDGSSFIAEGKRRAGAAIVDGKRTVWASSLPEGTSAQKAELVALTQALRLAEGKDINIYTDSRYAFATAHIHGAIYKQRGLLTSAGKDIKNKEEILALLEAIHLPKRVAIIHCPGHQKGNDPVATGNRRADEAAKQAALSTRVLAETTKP

Structure (SMILES)	logP ([1]; logP)	IC50 [2] [M l-1]	Log 1/C [3]	IC50 ([4]; read-out: IC50) [µM]	IC50 ([5]; read-out: IC50) [µM]	Log 1/C [6]	Log 1/C [7]	IC50 [4] [M l-1]	IC50 [5] [M l-1]	logP [1]
COC1/C=C/OC2(C)Oc3c(C)c(O)c4c(O)c(c(/C=N/N5C(C)CN(Cc6ccc(C#N)cc6)CC5C)cc4c3C2=O)NC(=O)/C(C)=C\C=C\C(C)C(O)C(C)C(O)C(C)C(OC(C)=O)C1C (configuration not stated)	3.71	0.000047	4.33	22	16	4.8	4.66	–	–	–
COc1cccc(CN2CCN(/N=C/c3cc4c5c6c(C)c(O)c4c(O)c3NC(=O)/C(C)=C\C=C\C(C)C(O)C(C)C(O)C(C)C(OC(C)=O)C(C)C(OC)/C=C/OC(C)(O6)C5=O)CC2)c1 (configuration not stated)	3.34	0.00014	3.85	–	10	5	3.92	0.00012	–	–
COC1/C=C/OC2(C)Oc3c(C)c(O)c4c(O)c(c(/C=N/N5CCCCCCCCCCCCCCC5)cc4c3C2=O)NC(=O)/C(C)=C\C=C\C(C)C(O)C(C)C(O)C(C)C(OC(C)=O)C1C (stereo in doubt; 18) [listing 1 of 2 here]	6.05	0.000025	–	22	6.5	–	–	–	–	–
CCCN(CCC)/N=C/c1cc2c3c4c(C)c(O)c2c(O)c1NC(=O)/C(C)=C\C=C\C(C)C(O)C(C)C(O)C(C)C(OC(C)=O)C(C)C(OC)/C=C/OC(C)(O4)C3=O (configuration not stated)	3.85	0.00006500000000000002	4.19	45	13.5	4.87	4.35	–	–	–
COC1/C=C/OC2(C)Oc3c(C)c(O)c4c(O)c(c(/C=N/N5CCCCCC5)cc4c3C2=O)NC(=O)/C(C)=C\C=C\C(C)C(O)C(C)C(O)C(C)C(OC(C)=O)C1C (configuration not stated)	2.75	–	–	–	–	–	–	–	–	–
COC1/C=C/OC2(C)Oc3c(C)c(O)c4c(O)c(c(/C=N/N5CCCCCCCCCCCCCCC5)cc4c3C2=O)NC(=O)/C(C)=C\C=C\C(C)C(O)C(C)C(O)C(C)C(OC(C)=O)C1C (stereo in doubt; 18) [listing 2 of 2 here]	–	–	4.6	–	–	5.19	4.66	–	–	–
CCN(CC)Cc1cc2c3c4c(C)c(O)c2c(O)c1NC(=O)/C(C)=C\C=C\C(C)C(O)C(C)C(O)C(C)C(OC(C)=O)C(C)C(OC)/C=C/OC(C)(O4)C3=O (configuration not stated)	1.55	0.001	3	–	40	4.4	3	0.0011	–	–
CCCCCCN(CCCCCC)/N=C/c1cc2c3c4c(C)c(O)c2c(O)c1NC(=O)/C(C)=C\C=C\C(C)C(O)C(C)C(O)C(C)C(OC(C)=O)C(C)C(OC)/C=C/OC(C)(O4)C3=O (configuration not stated)	3.51	–	–	–	–	–	–	–	–	–
COC1/C=C/OC2(C)Oc3c(C)c(O)c4c(O)c(c(/C=N/N5CCCCCCC5)cc4c3C2=O)NC(=O)/C(C)=C\C=C\C(C)C(O)C(C)C(O)C(C)C(OC(C)=O)C1C (configuration not stated)	3.1	–	–	–	–	–	–	–	–	–
CCCCCN(CCCCC)/N=C/c1cc2c3c4c(C)c(O)c2c(O)c1NC(=O)/C(C)=C\C=C\C(C)C(O)C(C)C(O)C(C)C(OC(C)=O)C(C)C(OC)/C=C/OC(C)(O4)C3=O (configuration not stated)	3.47	0.000043	4.36	48	4.4	5.36	4.32	–	–	–
COC1/C=C/OC2(C)Oc3c(C)c(O)c4c(O)c(c(/C=N/N5C(C)CN(Cc6ccccc6)CC5C)cc4c3C2=O)NC(=O)/C(C)=C\C=C\C(C)C(O)C(C)C(O)C(C)C(OC(C)=O)C1C (configuration not stated)	4.28	0.000038	4.42	21	12.5	4.9	4.68	–	–	–
COC1/C=C/OC2(C)Oc3c(C)c(O)c4c(O)c(c(/C=N/N5CCN(N)CC5)cc4c3C2=O)NC(=O)/C(C)=C\C=C\C(C)C(O)C(C)C(O)C(C)C(OC(C)=O)C1C (configuration not stated)	2	0.000165	3.78	16	25	4.6	4.8	–	–	–
CCCCCCCCN(CCCCCCCC)/N=C/c1cc2c3c4c(C)c(O)c2c(O)c1NC(=O)/C(C)=C\C=C\C(C)C(O)C(C)C(O)C(C)C(OC(C)=O)C(C)C(OC)/C=C/OC(C)(O4)C3=O (stereo in doubt; 8) [listing 1 of 2 here]	–	–	4.62	–	–	5.49	5.13	–	–	–
NN1CCNCC1	-0.29	–	–	–	–	–	–	–	–	–
CCCCN(CCCC)/N=C/c1cc2c3c4c(C)c(O)c2c(O)c1NC(=O)/C(C)=C\C=C\C(C)C(O)C(C)C(O)C(C)C(OC(C)=O)C(C)C(OC)/C=C/OC(C)(O4)C3=O (configuration not stated)	3.66	–	–	–	–	–	–	–	–	–
COC1/C=C/OC2(C)Oc3c(C)c(O)c4c(O)c(ccc4c3C2=O)NC(=O)/C(C)=C\C=C\C(C)C(O)C(C)C(O)C(C)C(OC(C)=O)C1C (configuration not stated)	0.78	0.00076	3.12	–	–	3.43	2.96	0.0011	0.00037	–
COC1/C=C/OC2(C)Oc3c(C)c(O)c4c(O)c(c(/C=N/N5CCCCCCCC5)cc4c3C2=O)NC(=O)/C(C)=C\C=C\C(C)C(O)C(C)C(O)C(C)C(OC(C)=O)C1C (configuration not stated)	3.45	–	–	–	–	–	–	–	–	–
COC1/C=C/OC2(C)Oc3c(C)c(O)c4c(O)c(c(/C=N/OCCCc5ccccc5)cc4c3C2=O)NC(=O)/C(C)=C\C=C\C(C)C(O)C(C)C(O)C(C)C(OC(C)=O)C1C (configuration not stated)	4.83	0.000034	4.46	6.6	5.6	5.25	5.18	–	–	–
COC1/C=C/OC2(C)Oc3c(C)c(O)c4c(O)c(c(/C=N/N5CCCCCCCCCCCCCCC5)cc4c3C2=O)NC(=O)/C(C)=C\C=C\C(C)C(O)C(C)C(O)C(C)C(OC(C)=O)C1C (stereo in doubt; 31)	–	–	–	–	–	–	–	–	–	5.55
COC1/C=C/OC2(C)Oc3c(C)c(O)c4c(O)c(c(O)cc4c3C2=O)NC(=O)/C(C)=C\C=C\C(C)C(O)C(C)C(O)C(C)C(OC(C)=O)C1C (configuration not stated)	0.11	0.00023	2.64	–	13	2.64	2.64	0.00037	–	–
COC1/C=C/OC2(C)Oc3c(C)c(O)c4c(O)c(c(/C=N/N5CCCCCCCCCCCC5)cc4c3C2=O)NC(=O)/C(C)=C\C=C\C(C)C(O)C(C)C(O)C(C)C(OC(C)=O)C1C (stereo in doubt; 17) [listing 1 of 2 here]	4.75	0.000024	–	19	3.3	–	–	–	–	–
COC1/C=C/OC2(C)Oc3c(C)c(O)c4c(O)c(c(/C=N/N5CCN(C)CC5)cc4c3C2=O)NC(=O)/C(C)=C\C=C\C(C)C(O)C(C)C(O)C(C)C(OC(C)=O)C1C (configuration not stated)	–	0.00034	–	–	42	–	–	0.00015	–	–
COC1/C=C/OC2(C)Oc3c(C)c(O)c4c(O)c(c(/C=N/N5CCN(Cc6ccccc6)CC5)cc4c3C2=O)NC(=O)/C(C)=C\C=C\C(C)C(O)C(C)C(O)C(C)C(OC(C)=O)C1C (configuration not stated)	3.36	–	–	–	–	–	–	–	–	–
CCCCCCCCN(CCCCCCCC)/N=C/c1cc2c3c4c(C)c(O)c2c(O)c1NC(=O)/C(C)=C\C=C\C(C)C(O)C(C)C(O)C(C)C(OC(C)=O)C(C)C(OC)/C=C/OC(C)(O4)C3=O (stereo in doubt; 8) [listing 2 of 2 here]	–	0.000024	–	7.4	3.2	–	–	–	–	3.62
COC1/C=C/OC2(C)Oc3c(C)c(O)c4c(O)c(c(/C=N/N5CCNCC5)cc4c3C2=O)NC(=O)/C(C)=C\C=C\C(C)C(O)C(C)C(O)C(C)C(OC(C)=O)C1C (configuration not stated)	1.12	–	–	–	–	–	–	–	–	–
COC1/C=C/OC2(C)Oc3c(C)c(O)c4c(O)c(c(/C=N/N5CCCCCCCCCCCC5)cc4c3C2=O)NC(=O)/C(C)=C\C=C\C(C)C(O)C(C)C(O)C(C)C(OC(C)=O)C1C (stereo in doubt; 17) [listing 2 of 2 here]	–	–	4.62	–	–	5.48	4.72	–	–	–
COC1/C=C/OC2(C)Oc3c(C)c(O)c4c(O)c(c(/C=N/N5CCCCCCCCCCCC5)cc4c3C2=O)NC(=O)/C(C)=C\C=C\C(C)C(O)C(C)C(O)C(C)C(OC(C)=O)C1C (stereo in doubt; 30)	–	–	–	–	–	–	–	–	–	4.65
CCCCCCCCN(CCCCCCCC)/N=C/c1cc2c3c4c(C)c(O)c2c(O)c1NC(=O)/C(C)=C\C=C\C(C)C(O)C(C)C(O)C(C)C(OC(C)=O)C(C)C(OC)/C=C/OC(C)(O4)C3=O (stereo in doubt; 35)	3.6	–	–	–	–	–	–	–	–	–
COC1/C=C/OC2(C)Oc3c(C)c(O)c4c(O)c(c(/C=N/N5C(C)CC(Cc6ccccc6)CC5C)cc4c3C2=O)NC(=O)/C(C)=C\C=C\C(C)C(O)C(C)C(O)C(C)C(OC(C)=O)C1C (configuration not stated)	6.3	–	–	–	–	–	–	–	–	–
COC1/C=C/OC2(C)Oc3c(C)c(O)c4c(O)c(c(/C=N/N5CCCCC5)cc4c3C2=O)NC(=O)/C(C)=C\C=C\C(C)C(O)C(C)C(O)C(C)C(OC(C)=O)C1C (configuration not stated)	2.35	–	–	–	–	–	–	–	–	–
